Screening data deposited in PubChem BioAssay by several laboratories.
Mdm2 ligase inh = MDM2-luciferase reporter signal enhancers, primary screen, MDM2 E3 ligase inhibitor project, cell-based, luminescence, 1536-well; E3 ubiquitin-protein ligase Mdm2 (Homo sapiens), Q00987; cell-based MDM2 ubiquitination luciferase reporter, 2 h; 0 = plate control, 100 = twice control, blank-subtracted; signal enhancement, % at 5 µM; actives 0.11% (n = 210,000); AID 1230, 2008;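 active means signal enhancement of 30% or more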;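 further: luminescence tracks abundance of the self-degrading MDM2-luciferase fusion protein; higher signal means inhibition of MDM2 E3 ligase activity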
Target sequence (Q00987 whole entry, looked up, the tested form may be a part): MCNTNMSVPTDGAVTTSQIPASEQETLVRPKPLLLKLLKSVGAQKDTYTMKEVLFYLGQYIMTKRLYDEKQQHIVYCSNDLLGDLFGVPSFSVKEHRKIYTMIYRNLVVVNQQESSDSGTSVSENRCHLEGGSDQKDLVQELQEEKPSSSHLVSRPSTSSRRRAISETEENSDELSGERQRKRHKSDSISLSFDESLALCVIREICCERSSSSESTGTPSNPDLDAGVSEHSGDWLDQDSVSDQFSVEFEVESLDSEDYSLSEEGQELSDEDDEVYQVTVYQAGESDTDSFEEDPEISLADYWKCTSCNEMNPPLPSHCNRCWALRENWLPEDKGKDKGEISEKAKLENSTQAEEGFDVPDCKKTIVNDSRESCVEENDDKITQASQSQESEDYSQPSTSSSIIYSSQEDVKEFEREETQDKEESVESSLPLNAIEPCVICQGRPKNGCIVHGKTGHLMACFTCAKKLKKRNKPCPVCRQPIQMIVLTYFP
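Material: stable MDM2–luciferase fusion reporter cells / Quantity: 2000 cells/well / Dosing: single 5 µM compound dose, 0.2% final DMSO / Buffer or medium: DMEM / Schedule: 4 h cell settling then 2 h compound exposure, 37 °C / Detection: luminescence with SteadyLite reagent, 15 min at room temperature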
Dynein cargo inh = inhibitors of GR-EGFP nuclear translocation, primary screen, dynein cargo transport inhibitor project, imaging, high-content, 3617.4 mouse cells; test concentration mostly 20 µM; stimulated with dexamethasone, 1 µM; hits give low values; z-score, hits read low; AID 1381, 2008; actives 0.47% (n = 220,000);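 active means plate z-score of nuclear minus cytoplasmic receptor signal below a set negative limit, without overly bright fluorescence or cell loss, cut at about -3.5 in these data, passing the limit was not always enough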;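 further: z-score of nuclear minus cytoplasmic ring GR-EGFP intensity difference per well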
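Buffer or medium: tet-free, stripped-serum medium; reagent: dexamethasone at 1.0 µM final, 30 min; incubation: 48 h induction, 1 h compound, 30 min dex at 37 °C; measured by: formaldehyde fixation, Hoechst nuclear stain, 10x automated fluorescence imaging; read-out: nuclear-to-cytoplasmic GR-EGFP distribution per well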
Beta2AR agonist = beta2AR agonists driving receptor internalization, primary screen, cell-based, FAP fluorogen, flow cytometry; actives 0.43% (n = 340,000); Am2.2-beta2AR cells; response, % (no concentration beside the values);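 active means response above a set limit, near 3 SD of response in nonfluorescent compounds, cut at about 42% in these data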
UPR CHOP act = activators of apoptotic CHOP UPR arm, primary screen, cell-based, CHO-CHOP luciferase reporter, luminescence, uHTS; activation, % at 10 µM; UPR activation; percent of tunicamycin response over DMSO baseline; actives 0.34% (n = 330,000); AID 449763, 2010;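 active means at 10 µM dose, activation of 40% or more, normalized to positive control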;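 further: 100% = tunicamycin at 10 µg/mL and 0% = DMSO alone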
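System: CHO CHOP reporter cells. Amount: 500 cells per well. Buffer or medium: F12 medium, 10% FBS. Compound dosing: one dose, 10 µM in 0.5% DMSO. Incubation: 6 h compound exposure at 37 °C after overnight seeding. Technique: Steady-Glo luciferase luminescence. Benchmarks: tunicamycin and DMSO controls.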
Mdm2-MdmX inh = inhibitors of human Mdm2-MdmX association, primary screen, cell-based, luminescence, split luciferase, SaOS-2, uHTS; SaOS-2 split-luciferase Mdm2/MdmX complementation; Protein Mdm4 (Homo sapiens) + E3 ubiquitin-protein ligase Mdm2 (Homo sapiens), …; actives 3% (n = 330,000); inhibition, % at 8 µM;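 active means inhibition of at least 50% at 8 µM in the primary screen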
UPR XBP1 act = activators of adaptive XBP1 UPR arm, primary screen, cell-based, CHO-XBP1 luciferase reporter, luminescence, uHTS. IRE1-XBP1 UPR activation; percent of tunicamycin response, DMSO as zero. activation, % at 20 µM. actives 0.33% (n = 330,000);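 active means versus positive control, 20 µM dose yields 30% or more activation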;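 further: 100% = tunicamycin at 10 µg/mL and 0% = DMSO only wells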
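Material: CHO-XBP1 cells stably carrying IRE1-XBP1-driven luciferase reporter / Amount: 1000 cells per well / Compound: 20 µM, 1% DMSO / Times: 6 h treatment, 37 °C / Detection: luciferase luminescence / Measure: % activation of reporter signal versus tunicamycin and DMSO controls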
Mdm2-MdmX conf = Mdm2-MdmX complex disruptors, retested hits, confirmation, luminescence, single concentration | actives 55% (n = 10,000) | shares compounds with Mdm2-MdmX inh | inhibition, % at 8 µM | Mdm2-MdmX binding, luminescent assay; in the data active means inhibition above about 40%
Full FLuc ctr = full-length luciferase signal inhibition, confirmation, counter-screen for Mdm2/MdmX interaction inhibitor project, cell-based, single concentration, SaOS-2 | actives 77% (n = 6,200) | inhibition, % at 8 µM | shares compounds with Mdm2-MdmX inh | SaOS-2 full-length luciferase counterscreen, luminescence;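 active means mean inhibition at 8 µM reaching about 37%, which flags the compound as non-specific, limit read from the data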;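 further: p53-null SaOS-2 cells with luciferase driven by a doxycycline-inducible promoter; compound on cells about two nights before reading with doxycycline added after day one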
Starred values were filed as active, the others as inactive; / = no result shown. In the library only some 3.7% were active in any assay of this set; here they are far more common.

SMILES	Mdm2 ligase inh	Dynein cargo inh	Beta2AR agonist	UPR CHOP act	Mdm2-MdmX inh	UPR XBP1 act	Mdm2-MdmX conf	Full FLuc ctr
Cc1cccc(OC(=O)Cn2c(C(F)(F)F)nc3ccccc32)c1	16	-0.4	3	-2	8	-2	/	/
O=C1C=CCC(/C=C/c2ccccc2)O1 (centres undefined)	/	-2.6	/	3	61*	-5	48*	12
CC1CCc2c(sc(NC(=O)c3ccc(N4C(=O)CCC4=O)cc3)c2C(N)=O)C1 (centres undefined)	/	/	13	2	-7	3	/	/
COc1ccc(-c2cc(C)no2)cc1S(=O)(=O)Nc1ccccc1	/	/	-2	0	55*	1	67*	63*
CCN(CC)CCNC(=O)c1ccc(NC(=O)c2cc(-c3ccco3)nc3ccccc23)cc1	/	/	13	2	55*	-3	22	/
O=[N+]([O-])c1ccc(O)c(/C=N/NC(=S)Nc2ccc(Cl)cc2Cl)c1	-13	1.5	13	-2	78*	3	48*	41*
CCN1CCN(c2c(/C=C3\SC(=S)N(Cc4ccco4)C3=O)c(C)c(C#N)c(=O)n2C)CC1	/	0.23	-450	3	-5	-3	/	/
N#C/C(=C\c1cccc(O)c1)C(=O)Nc1ccc2c(c1)OCCO2	5	-0.008	23	12	-4	7	/	/
Cc1c(C(=O)Nc2ccc(Cl)cc2)c2ccccn2c1C(=O)c1ccc([N+](=O)[O-])cc1	-6	0.61	3	0	15	-2	/	/
O=C(O)c1cccc(Nc2nc(-c3ccc([N+](=O)[O-])cc3)nc3ccccc23)c1	/	/	10	-2	-4	-6	/	/
C#CCOCCOCCOCCNc1nc(N2CCN(C(=O)CCCCCCCCCCNC(=O)[C@H]([C@@H](C)CC)n3cc(CCCCCN)nn3)CC2)nc(N2CCN(C(=O)CCCCCCCCCCNC(=O)[C@@H]([C@H](C)O)n3cc(C)nn3)CC2)n1	/	/	29	3	98*	18	55*	40*
CCOc1ccccc1C(=O)N/N=C/c1coc2ccc(Cl)cc2c1=O	/	/	-8	11	82*	29	85*	22
O=C(Oc1ccc(Cl)c2cccnc12)N1CCOCC1	-4	-0.3	-2	-1	3	-1	/	/
O=C(NC1CC1)c1cccc2c1C(=O)c1ccc(N3CCC(Cc4ccccc4)CC3)cc1S2(=O)=O	/	/	-40	1	17	-1	/	/
C=C(C)CSc1nc2c(c(=O)[nH]c(=O)n2C)n1Cc1ccccc1	-5	-0.11	-5	0	-4	3	/	/
CCCCN1C[C@H](COC(=O)CCC)Oc2cccc(F)c2S1(=O)=O	/	/	-3	/	/	/	/	/
O=S(=O)(NCc1ccc2c(c1)OCO2)c1ccc(F)c(F)c1	/	/	12	3	-6	2	/	/
CN(C)CCOc1ccc(-c2c(-c3ccsc3)sc3ccccc23)cc1	/	/	19	3	93*	15	33	/
CCCCCc1cc(=O)oc2c(C(CCN(CC)CC)c3ccc(N(C)C)cc3)c(OC)cc(OC)c12 (centres undefined)	-20	-2.4	11	5	90*	5	25	/
CC1=CC(C)(C)N(S(=O)(=O)c2ccc(C)cc2)c2ccccc21	-9	-0.4	16	-2	64*	10	64*	88*
CCCCn1c(=O)[nH]c(=O)c2c1nc(-c1ccc(OC)c(Br)c1)n2CC(C)C	/	/	-5	1	15	3	/	/
CC(=O)NC1=C(Nc2ccc(N(C)C)cc2)C(=O)c2ccccc2C1=O	/	/	0	3	70*	-5	45*	115*
CCCCC1(c2ccc(F)cc2)NC(=O)N(CC(=O)N2CCN(C(=O)c3ccco3)CC2)C1=O (centres undefined)	/	/	-1	-1	5	-2	/	/
N=c1c2c(-c3ccccc3)c(-c3ccccc3)n(Cc3ccco3)c2ncn1CCO	-9	0.69	18	0	82*	2	61*	57*
CC(=O)Nc1ccc(Nc2c([N+](=O)[O-])c(=O)n(-c3ccccc3)c3ccccc23)cc1	-4	0.52	1	1	61*	3	13	/
SMILES	Mdm2 ligase inh	Dynein cargo inh	Beta2AR agonist	UPR CHOP act	Mdm2-MdmX inh	UPR XBP1 act	Mdm2-MdmX conf	Full FLuc ctr
O=C(Nc1cccc(-c2cn3ccccc3n2)c1)c1cccc(Cl)c1	4	0.11	4	4	75*	9	-8	/
CC1C(=O)N2CCCc3cc(S(=O)(=O)Nc4ccccc4C(N)=O)cc1c32 (centres undefined)	/	/	-14	0	7	-1	/	/
Cc1ccc(C(C#N)c2ccc3c(C(F)(F)F)cc(C(F)(F)F)nc3n2)cc1 (centres undefined)	-35	0.39	14	12	58*	5	-1	/
Cc1ccc(C)c(OCc2nnc(NC(=O)c3ccc4c(c3)OCO4)s2)c1	/	-0.15	2	2	69*	-1	28	/
Cc1nn(C)c(C)c1S(=O)(=O)N(CC(=O)N1CCc2ccccc21)c1ccc(C(C)C)cc1	-14	-0.63	-6	0	63*	-4	24	/
CCC1CCCCN1C(=O)CSc1nc2ncccc2[nH]1 (centres undefined)	/	/	-7	0	3	-4	/	/
CNc1nc(CC(C)=O)ns1	-8	-0.55	4	1	-2	2	/	/
CSc1nc(Cl)c(C#N)c(-c2ccc(C)cc2)n1	10	-0.088	-7	1	11	-2	/	/
O=Cc1cn(-c2ccccc2)nc1-c1ccccc1	/	/	-4	6	17	1	/	/
O=C(Cc1n[nH]c(=O)c2ccccc12)OCC(=O)c1ccc(OC(F)F)cc1OC(F)F	/	/	-3	0	-13	-1	/	/
